ChEMBL document CHEMBL4823248, “Pyrazole Agonist of the Apelin Receptor Improves Symptoms of Metabolic Syndrome in Mice” (J Med Chem, 2021)

Legend:
Apelin receptor [1] = biological target: T1, Apelin receptor (Homo sapiens, UniProt P35414); assay: Agonist activity at human AGTRL1 expressed in CHO-K1 cells assessed as induction of beta-arrestin 2 recruitment incubated for 90 mins by PathHunter assay; assay type: functional, cell-based
T1 sequence (P35414 whole entry): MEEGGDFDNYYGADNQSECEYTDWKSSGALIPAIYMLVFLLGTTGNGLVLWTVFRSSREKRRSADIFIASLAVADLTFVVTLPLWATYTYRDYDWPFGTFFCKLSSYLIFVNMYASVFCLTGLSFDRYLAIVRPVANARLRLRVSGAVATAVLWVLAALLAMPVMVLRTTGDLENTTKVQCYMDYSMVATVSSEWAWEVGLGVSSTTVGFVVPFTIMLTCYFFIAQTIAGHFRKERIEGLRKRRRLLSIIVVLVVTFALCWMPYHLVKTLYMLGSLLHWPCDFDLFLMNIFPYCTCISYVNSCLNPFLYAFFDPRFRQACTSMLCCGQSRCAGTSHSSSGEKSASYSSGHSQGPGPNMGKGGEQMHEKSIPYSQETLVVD

Apelin receptor [2] = biological target: T1, Apelin receptor; assay: Agonist activity at human APJ receptor expressed in CHO cells assessed as inhibition of forskolin-induced cAMP accumulation measured after 30 mins by TR-FRET assay
[3] = Half life in human pooled liver microsomes at 1 uM incubated up to 120 mins in presence of NADPH by LC-MS analysis; assay type: ADME, Microsome
[4] = Intrinsic clearance in human pooled liver microsomes at 1 uM incubated up to 120 mins in presence of NADPH by LC-MS analysis; assay type: ADME, Microsome; details: read-out: CLH
[5] = Half life in CD-1 mouse brain at 15 mg/kg, ip measured up to 24 hrs by LC-MS/MS analysis; assay type: ADME, organism-based
Procedure, shortened: (§1)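 Male CD-1 mice, about 10 weeks old, acclimated 72 h. Single 15 mg/kg IP dose formulated in modified citrate buffer (pH 6). Animals sacrificed at 0.5, 1, 2, 4, 8 and 24 h to collect plasma and brain samples. Cmax, AUC_all, CL and T1/2 determined.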

[6] = Kinetic solubility of the compound in pH 7.4 PBS buffer measured after 2 hrs by LC-MS/MS analysis; assay type: physicochemical; details: read-out: Kinetic_solubility
Procedure, shortened: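 20 mM DMSO stock diluted into PBS pH 7.4 to a targeted 400 μM. Agitated 2 h at room temperature, filtered through 1 μm glass fiber, and eluate diluted 400-fold in acetonitrile/water (1:1) for analysis.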

[7] = AUC in CD-1 mouse plasma at 15 mg/kg, ip measured up to 24 hrs by LC-MS/MS analysis; assay type: ADME, organism-based; parameters: route intraperitoneal, dose 15 mg/kg, time <=24; procedure, shortened: as §1
[8] = Half life in CD-1 mouse plasma at 15 mg/kg, ip measured up to 24 hrs by LC-MS/MS analysis; assay type: ADME, organism-based; procedure, shortened: as §1
[9] = Cmax in CD-1 mouse brain at 15 mg/kg, ip measured up to 24 hrs by LC-MS/MS analysis; assay type: ADME, organism-based; parameters: route intraperitoneal, dose 15 mg/kg, time <=24; procedure, shortened: as §1
[10] = Cmax in CD-1 mouse plasma at 15 mg/kg, ip measured up to 24 hrs by LC-MS/MS analysis; assay type: ADME, organism-based; parameters: route intraperitoneal, dose 15 mg/kg, time <=24; procedure, shortened: as §1
[11] = Clearance in CD-1 mouse plasma at 15 mg/kg, ip measured up to 24 hrs by LC-MS/MS analysis; assay type: ADME, organism-based; procedure, shortened: as §1
[12] = biological target: T2, Type-1 angiotensin II receptor (Homo sapiens, UniProt P30556); assay: Agonist activity at Galphaq16-fused human AGTR1 expressed in CHO cells assessed as stimulation of Ca2+ mobilization incubated for 1 hr by Calcium 5-dye based fluorescence based assay; assay type: functional, cell-based
T2 sequence (P30556 whole entry): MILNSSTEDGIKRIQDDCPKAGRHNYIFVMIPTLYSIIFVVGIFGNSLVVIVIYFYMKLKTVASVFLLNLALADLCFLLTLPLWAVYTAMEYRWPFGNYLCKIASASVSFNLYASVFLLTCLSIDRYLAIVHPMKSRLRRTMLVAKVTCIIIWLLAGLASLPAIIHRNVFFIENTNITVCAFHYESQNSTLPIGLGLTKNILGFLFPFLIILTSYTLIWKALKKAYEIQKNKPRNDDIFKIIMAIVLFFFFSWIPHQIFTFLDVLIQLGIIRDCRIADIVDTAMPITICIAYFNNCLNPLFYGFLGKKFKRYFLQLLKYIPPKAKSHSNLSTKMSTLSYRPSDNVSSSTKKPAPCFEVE
Procedure, shortened: (§2)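 CHO cells stably co-expressing Gαq16 with mouse APJ or human AGTR1; 20,000 hAGTR1 cells per well, plated 24 h at 37 °C. Loaded 1 h at 37 °C with Calcium 5 dye in HBSS buffer with 20 mM HEPES, 1% BSA, 10 μM probenecid, 1% DMSO final. Stimulated with compounds at various concentrations; fluorescence read on FLIPR Tetra. Duplicate, 2−3 runs.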

[13] = Protein binding in human plasma at 10 uM measured after 4 hrs by LC-MS/MS analysis; assay type: ADME, cell-free; details: read-out: PPB (converted)
Procedure, shortened: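 Human plasma spiked at 10 μM, dialyzed against phosphate/NaCl buffer by rapid equilibrium dialysis for 4 h at 37 °C with shaking at 100 rpm. Samples matrix-matched, protein precipitated with cold acetonitrile/formic acid, and analyzed by LC−MS/MS. Three independent samples.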

[14] = biological target: Voltage-gated inwardly rectifying potassium channel KCNH2 (Homo sapiens, UniProt Q12809); assay: Displacement of [3H]astemizole from human ERG at 10 uM measured after 60 mins by scintillation counter method; details: 1 h
Procedure, shortened: (§3)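 Competition binding using 4 μg hERG-expressing membranes with ~3 nM [3H]astemizole for 60 min in pH 7.4 HEPES buffer with 0.1% BSA. Terminated by filtration onto polyethyleneimine-soaked GF/B filters, washed with ice-cold buffer, and counted with scintillant. At least two runs in duplicate.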

Apelin receptor [15] = biological target: T3, Apelin receptor (Mus musculus, UniProt Q9WV08); assay: Agonist activity at Galphaq16-fused mouse APJ receptor expressed in CHO cells assessed as stimulation of Ca2+ mobilization incubated for 1 hr by Calcium 5-dye based fluorescence based assay; assay type: cell-based; procedure, shortened: as §2
T3 sequence (Q9WV08 whole entry): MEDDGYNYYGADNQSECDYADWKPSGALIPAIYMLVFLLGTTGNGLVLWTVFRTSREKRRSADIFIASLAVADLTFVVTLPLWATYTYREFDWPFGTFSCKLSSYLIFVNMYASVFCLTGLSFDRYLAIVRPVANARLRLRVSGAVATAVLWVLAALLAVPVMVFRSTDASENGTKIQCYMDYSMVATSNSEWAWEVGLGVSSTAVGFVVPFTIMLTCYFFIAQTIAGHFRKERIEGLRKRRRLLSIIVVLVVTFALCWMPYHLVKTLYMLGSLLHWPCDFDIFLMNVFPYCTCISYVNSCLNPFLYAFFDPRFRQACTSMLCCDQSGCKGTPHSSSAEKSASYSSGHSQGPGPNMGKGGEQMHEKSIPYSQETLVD

hERG (KCNH2) = hERG (KCNH2) (Homo sapiens, UniProt Q12809); assay: Displacement of [3H]astemizole from human ERG at 10 uM measured after 60 mins by scintillation counter method relative to control; details: probe [3H]astemizole; procedure, shortened: as §3
[16] = AUC in CD-1 mouse brain at 15 mg/kg, ip measured up to 24 hrs by LC-MS/MS analysis; assay type: ADME, organism-based; parameters: route intraperitoneal, dose 15 mg/kg, time <=24; procedure, shortened: as §1

hERG (KCNH2), sequence (Q12809 whole entry): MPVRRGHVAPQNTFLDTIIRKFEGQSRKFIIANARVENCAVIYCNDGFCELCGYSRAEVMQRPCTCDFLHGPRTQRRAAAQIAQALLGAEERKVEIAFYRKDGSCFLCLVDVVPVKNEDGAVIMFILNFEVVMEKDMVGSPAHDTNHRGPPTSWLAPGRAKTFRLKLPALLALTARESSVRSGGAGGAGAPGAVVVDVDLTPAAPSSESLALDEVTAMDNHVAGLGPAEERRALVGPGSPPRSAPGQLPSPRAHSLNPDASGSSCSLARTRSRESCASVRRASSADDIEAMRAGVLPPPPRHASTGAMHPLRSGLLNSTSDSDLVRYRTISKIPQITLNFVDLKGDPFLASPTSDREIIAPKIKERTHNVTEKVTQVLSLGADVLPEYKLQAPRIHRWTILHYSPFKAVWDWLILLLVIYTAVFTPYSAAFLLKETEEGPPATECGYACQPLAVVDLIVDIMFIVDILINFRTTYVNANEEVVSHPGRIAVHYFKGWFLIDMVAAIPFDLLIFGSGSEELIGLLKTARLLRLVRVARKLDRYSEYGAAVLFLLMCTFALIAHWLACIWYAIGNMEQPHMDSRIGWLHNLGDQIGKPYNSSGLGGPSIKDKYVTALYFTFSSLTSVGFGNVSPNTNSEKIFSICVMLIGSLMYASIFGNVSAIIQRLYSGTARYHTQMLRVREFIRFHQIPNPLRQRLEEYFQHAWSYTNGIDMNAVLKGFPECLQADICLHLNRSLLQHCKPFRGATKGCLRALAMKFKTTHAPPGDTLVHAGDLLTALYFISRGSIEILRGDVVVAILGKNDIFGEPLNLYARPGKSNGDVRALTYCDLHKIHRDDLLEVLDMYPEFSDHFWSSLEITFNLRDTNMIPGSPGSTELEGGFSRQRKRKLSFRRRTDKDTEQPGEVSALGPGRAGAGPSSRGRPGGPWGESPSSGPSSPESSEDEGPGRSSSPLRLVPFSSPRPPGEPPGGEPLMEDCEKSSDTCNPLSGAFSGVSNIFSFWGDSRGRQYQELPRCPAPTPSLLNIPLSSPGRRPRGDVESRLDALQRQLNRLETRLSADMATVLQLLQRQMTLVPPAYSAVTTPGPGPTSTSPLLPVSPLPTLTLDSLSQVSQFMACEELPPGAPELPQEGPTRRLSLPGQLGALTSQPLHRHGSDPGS
Voltage-gated inwardly rectifying potassium channel KCNH2, sequence (Q12809 whole entry): as above

Row | Structure (SMILES) | EC50 (Apelin receptor [1]) [nM] | EC50 (Apelin receptor [2]) [nM] | half-life at 1 µM [3] [min] | CLint scaled at 1 µM [4] [mL/min/kg] | further results
1 | COc1cccc(OC)c1-c1cc(C(=O)N[C@@H](CCN2C(C)CCCC2C)CC(=O)NC2CCC2)nn1C1CCCC1.Cl (some centres undefined) | 459 | 33 | 52 | 23.9 | –
2 | COc1cccc(OC)c1-c1cc(C(=O)N[C@@H](CCN2CCCCC2)CC(=O)NC2CCC2)nn1C1CCCC1.Cl | – | – | 62 | 20 | half-life [5]: 804 min; solubility kinetic at 2 h [6]: 192 µM; AUC at 24 h [7]: 3000 ng·h/mL; half-life [8]: 162 min; Cmax [9]: 103 ng/mL; Cmax [10]: 1580 ng/mL; CL/F [11]: 83 mL/min/kg; EC50 [12]: > 10000 nM; fraction unbound at 4 h, 10 µM [13]: 0.09; inhibition (INH) [14]: Not Active; EC50 (Apelin receptor [15]): 22 nM; inhibition at 1 h, 10 µM (hERG (KCNH2)): < 50%; AUC at 24 h [16]: 1080 ng·h/mL
3 | COc1cccc(OC)c1-c1cc(C(=O)N[C@@H](CCN2CCCCCC2)CC(=O)NC2CCC2)nn1C1CCCC1.Cl | 159 | 8 | 38 | 32.4 | –
4 | COc1cccc(OC)c1-c1cc(C(=O)N[C@@H](CCN2CCCCC2)CC(=O)Nc2nnn[nH]2)nn1C1CCCC1 | – | – | 24.2 | 25.8 | –
5 | COc1cccc(OC)c1-c1cc(C(=O)N[C@@H](CCN2CCCCC2)CC(=O)N(C)C2CCC2)nn1C1CCCC1 | 326 | 105 | 37 | 33.3 | –
6 | COc1cccc(OC)c1-c1cc(C(=O)N[C@@H](CCN2CCCCC2)CC(=O)NC2CC(F)(F)C2)nn1C1CCCC1 | – | – | 38 | 32.4 | –
7 | CC(C)NCC(O)COc1cccc2ccccc12 (centres undefined) [PROPRANOLOL] | – | – | – | – | fraction unbound at 4 h, 10 µM [13]: 0.39
8 | COc1cccc(OC)c1-c1cc(C(=O)N[C@@H](CCN2CCCCC2)CC(=O)Nc2nccs2)nn1C1CCCC1 | – | 1 | 27 | 46.7 | –
9 | COc1cccc(OC)c1-c1cc(C(=O)N[C@@H](CCN2CCCCC2)CC(=O)N(C)c2nccs2)nn1C1CCCC1 | 14 | 5 | 37 | 33.4 | –
10 | COc1cccc(OC)c1-c1cc(C(=O)N[C@@H](CCN2CCCCC2)Cc2nnc[nH]2)nn1C1CCCC1 | 523 | 134 | 33 | 37.8 | –
11 | COCCN(C)C(=O)C[C@H](CCN1CCCCC1)NC(=O)c1cc(-c2c(OC)cccc2OC)n(C2CCCC2)n1 | > 10000 | 2410 | – | – | –
12 | COc1cccc(OC)c1-c1cc(C(=O)N[C@@H](CCN2CCOCC2)CC(=O)NC2CCC2)nn1C1CCCC1.Cl | 1350 | 237 | 17 | 73.1 | –
